Results: the array DNA melting data of Ke et al. (doi:10.1101/2024.01.08.574731)

Columns and labels:
[1] = folding enthalpy; higher = less favourable; fluorescence melt of hairpins on a sequencing array, two-state fit; conditions: sodium 0.088 M
In short: (§1)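 Library hairpins on a sequenced MiSeq flow cell carried annealed Cy3 and quencher oligos, and their Cy3 fluorescence was imaged in 50 mM Na-HEPES pH 8.0 with 25 mM NaCl, in 2.5 °C steps up to 60 °C. Signals were normalised to Cy3 before quenching and to control constructs. Melting temperature and folding enthalpy were obtained from bootstrapped two-state fits, combined by inverse-variance weighting across four replicates, and the fitted temperatures were then raised by 9.35 °C to match UV melts.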

[2] = melting temperature; fluorescence melt of hairpins on a sequencing array, two-state fit, raised by 9.35 °C to match UV melts; conditions: sodium 0.088 M
In short: as §1

GGGTTAACGAAAGTTCCC (((..(((....))))))
folding enthalpy [1]: -88.6 kJ/mol
Tm [2]: 37.4 °C

GCCGATGGAAACATCGAC (.(((((....))))).)
folding enthalpy [1]: -68.1 kJ/mol
Tm [2]: 48 °C

GAGGGCGCGAAAGCGCTC (((..(((....))))))
folding enthalpy [1]: -32.2 kJ/mol
Tm [2]: 42.5 °C

GAGGCAGGAAACTGCTTC ((.((((....)))).))
folding enthalpy [1]: -75.4 kJ/mol
Tm [2]: 47.7 °C

GTAAAGCGAAAGCTGTAC (((.(((....))).)))
folding enthalpy [1]: -85.5 kJ/mol
Tm [2]: 44.4 °C

GATCTGACTCAGATC ((((((...))))))
folding enthalpy [1]: -141 kJ/mol
Tm [2]: 46.8 °C

GCGAGCGAAAGCTGTCGC ((((((....)))..)))
folding enthalpy [1]: -99.4 kJ/mol
Tm [2]: 52.9 °C

GCCCCTCGAAAGAGGGC (((.(((....))))))
folding enthalpy [1]: -54.5 kJ/mol
Tm [2]: 61.5 °C

GCGAACGGAAACGTTCAC (.(((((....))))).)
folding enthalpy [1]: -60.3 kJ/mol
Tm [2]: 46.1 °C

GTATGCGGAAACGCGTAC (((.(((....))).)))
folding enthalpy [1]: -133 kJ/mol
Tm [2]: 55 °C

GGAGGGGAAACCCTCC ((((((....))))))
folding enthalpy [1]: -129 kJ/mol
Tm [2]: 62.8 °C

GGACCAGGAAACTGACCC ((..(((....)))..))
folding enthalpy [1]: -44.3 kJ/mol
Tm [2]: 23.5 °C

GAGCTCGGAAACAAGCTC (((((.(....).)))))
folding enthalpy [1]: -126 kJ/mol
Tm [2]: 43 °C

GTACTTGGAAACAAGCAC ((.((((....)))).))
folding enthalpy [1]: -108 kJ/mol
Tm [2]: 37.8 °C

GATAACCGAAAGGTAATC (((.(((....))).)))
folding enthalpy [1]: -88.6 kJ/mol
Tm [2]: 40.2 °C

GCGATAGGAAACTACCGC (((.(((....))).)))
folding enthalpy [1]: -119 kJ/mol
Tm [2]: 44.7 °C

GTGTGCGAAAGCAGACAC ((((((....)))..)))
folding enthalpy [1]: -80 kJ/mol
Tm [2]: 53.2 °C

GATCAGGGCTCTGATC ((((((....))))))
folding enthalpy [1]: -162 kJ/mol
Tm [2]: 55.1 °C

GTGTCCGAAAGGACCAC ((((((....))).)))
folding enthalpy [1]: -42.7 kJ/mol
Tm [2]: 48.5 °C

GATCATGGAAACATGACC (.(((((....))))).)
folding enthalpy [1]: -72.6 kJ/mol
Tm [2]: 36.1 °C

GTCTTGCGAAAGCAGAC (((.(((....))))))
folding enthalpy [1]: -95.3 kJ/mol
Tm [2]: 52.1 °C

GACGTTGGAAACGACGTC (((((.(....).)))))
folding enthalpy [1]: -147 kJ/mol
Tm [2]: 55.8 °C

GGTTCGCGAAAGCGTACC (((.(((....))).)))
folding enthalpy [1]: -109 kJ/mol
Tm [2]: 56 °C

GCGTCCTACGC ((((...))))
folding enthalpy [1]: -84.6 kJ/mol
Tm [2]: 62.5 °C

GATCCAGAGTGGATC ((((((...))))))
folding enthalpy [1]: -131 kJ/mol
Tm [2]: 48.8 °C

GGCGATGGAAACACCGCC ((((.((....)).))))
folding enthalpy [1]: -216 kJ/mol
Tm [2]: 54 °C

GACGTGCGAAAGCATGTC (((.(((....))).)))
folding enthalpy [1]: -147 kJ/mol
Tm [2]: 65.1 °C

GCAGGGGAAACCCTGC ((((((....))))))
folding enthalpy [1]: -146 kJ/mol
Tm [2]: 68.1 °C

GTCCTGCGAAAGCAGAC (((.(((....))))))
folding enthalpy [1]: -50.6 kJ/mol
Tm [2]: 47.4 °C

GTTTTCGGAAACGAAAAC (((((((....)))))))
folding enthalpy [1]: -178 kJ/mol
Tm [2]: 58.5 °C

GCAGTGCGAAAGCTCAGC ((.(.((....)).).))
folding enthalpy [1]: -61.6 kJ/mol
Tm [2]: 49.2 °C

GATCACGCGAGTGATC ((((((....))))))
folding enthalpy [1]: -142 kJ/mol
Tm [2]: 68.8 °C

GGGGGCGGAAACACCCCC (((((.(....).)))))
folding enthalpy [1]: -164 kJ/mol
Tm [2]: 56.9 °C

GAGTGAGGAAACCCACTC (((((.(....).)))))
folding enthalpy [1]: -142 kJ/mol
Tm [2]: 44.5 °C

GAGGCAGGAAACTGCCCC (.(((((....))))).)
folding enthalpy [1]: -38.1 kJ/mol
Tm [2]: 44.2 °C

GTACCCGAAAGGGAATAC ((((((....)))..)))
folding enthalpy [1]: -52 kJ/mol
Tm [2]: 29.7 °C

GGACTGGGAAACTGGTCC ((((..(....)..))))
folding enthalpy [1]: -104 kJ/mol
Tm [2]: 45.5 °C

GCGGTGGCCCGC ((((....))))
folding enthalpy [1]: -68.1 kJ/mol
Tm [2]: 61 °C

GTAGCCACGAAAGTGTAC (((..(((....))))))
folding enthalpy [1]: -40.7 kJ/mol
Tm [2]: 22.3 °C

GCGGGGCGAAAGCTACGC (((..((....))..)))
folding enthalpy [1]: -114 kJ/mol
Tm [2]: 68.6 °C

GGAGTGAAAACTCC (((((....)))))
folding enthalpy [1]: -114 kJ/mol
Tm [2]: 54.8 °C

GAAGGGACGAAAGTCTTC (((..(((....))))))
folding enthalpy [1]: -49.4 kJ/mol
Tm [2]: 26.7 °C

GAGATGGGAAACCATTTC ((.((((....)))).))
folding enthalpy [1]: -112 kJ/mol
Tm [2]: 35 °C

GATCTGTCCGCAGATC ((((((....))))))
folding enthalpy [1]: -182 kJ/mol
Tm [2]: 52.9 °C

GAAGTGGCGAAAGCCTTC (((..(((....))))))
folding enthalpy [1]: -47.5 kJ/mol
Tm [2]: 31.4 °C

GCACCGCGAAAGCGTCGC ((..(((....)))..))
folding enthalpy [1]: -53.8 kJ/mol
Tm [2]: 41.2 °C

GATCTTGTGGAAGATC ((((((....))))))
folding enthalpy [1]: -123 kJ/mol
Tm [2]: 41.3 °C

GATCCGGCAACGGATC ((((((....))))))
folding enthalpy [1]: -146 kJ/mol
Tm [2]: 67.8 °C

CGATCGGAAACGAAATCG ((((((....)))..)))
folding enthalpy [1]: -93.1 kJ/mol
Tm [2]: 33.9 °C

GTCCACGAAAGTGAGAC ((((((....))).)))
folding enthalpy [1]: -99.6 kJ/mol
Tm [2]: 52.2 °C

GTGACGCGAAAGCGCAC (((.(((....))))))
folding enthalpy [1]: -62.9 kJ/mol
Tm [2]: 58.8 °C

GGGCATCGAAAGATTCCC (((.(((....))).)))
folding enthalpy [1]: -116 kJ/mol
Tm [2]: 47.5 °C

AAACGGAAACGTTT (((((....)))))
folding enthalpy [1]: -89.2 kJ/mol
Tm [2]: 45.1 °C

GGCGAATCGAAAGATGCC (((..(((....))))))
folding enthalpy [1]: -94 kJ/mol
Tm [2]: 46.1 °C

GGCACCGCGAAAGCGGCC (((..(((....))))))
folding enthalpy [1]: -35.7 kJ/mol
Tm [2]: 40 °C

CGCTACGGAAACGTGCG (((.(((....))))))
folding enthalpy [1]: -139 kJ/mol
Tm [2]: 53.3 °C

GTAGAGGGAAACCCCTAC ((((.((....)).))))
folding enthalpy [1]: -85.4 kJ/mol
Tm [2]: 39.2 °C

GGTCCCGAAAGGGGGACC ((((((....)))..)))
folding enthalpy [1]: -106 kJ/mol
Tm [2]: 59.2 °C

GATCACGCGGGTGATC ((((((....))))))
folding enthalpy [1]: -134 kJ/mol
Tm [2]: 57.1 °C

GGTCCTCGAAAGAGCACC (((.(((....))).)))
folding enthalpy [1]: -113 kJ/mol
Tm [2]: 38.5 °C

GGCCGCGAAAGCGGGGCC ((((((....)))..)))
folding enthalpy [1]: -53.1 kJ/mol
Tm [2]: 63.6 °C

GTAGTAGGAAACCACTAC (((((.(....).)))))
folding enthalpy [1]: -121 kJ/mol
Tm [2]: 35 °C

GCTGTCACGAAAGTGAGC (((..(((....))))))
folding enthalpy [1]: -51 kJ/mol
Tm [2]: 38.3 °C

GATCGATAGATCGATC ((((((....))))))
folding enthalpy [1]: -79.3 kJ/mol
Tm [2]: 61.1 °C

GGGTCATCGAAAGATCCC (((..(((....))))))
folding enthalpy [1]: -84.9 kJ/mol
Tm [2]: 34.5 °C

GGTGTAGGAAACTACATC (.(((((....))))).)
folding enthalpy [1]: -115 kJ/mol
Tm [2]: 42.2 °C

GTAAGGGGAAACCCTCAC ((.((((....)))).))
folding enthalpy [1]: -57.4 kJ/mol
Tm [2]: 30.2 °C

GTCTGCGCGAAAGCGGAC (((..(((....))))))
folding enthalpy [1]: -55.9 kJ/mol
Tm [2]: 45.2 °C

GCGTCTGGAAACAAACGC ((((.((....)).))))
folding enthalpy [1]: -135 kJ/mol
Tm [2]: 44.5 °C
